Laboratory results taken from ChEMBL document CHEMBL1129691, “Synthesis and structure-DNA binding relationship analysis of DNA triple-helix specific intercalators” (J Med Chem, 1996).

What was measured:
[1] = PKa value of the N in quinoline ring is determined in 1-cm UV cell titreated with HCl or NaOH; format: physicochemical; settings: buffer
Procedure, shortened: (§1)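 UV-monitored pH titration with HCl or NaOH. Sample is dihydrobromide salt or free base (0.01 mM) in nanopure water with NaCl (4 mM) and EDTA (0.1 mM). UV-vis spectra (220-450 nm) recorded after each addition. pH range spans at least 2 units either side of pKa, at least two points per pH unit. Absorbance at the wavelength of greatest change is normalized and plotted against pH.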

Nucleic Acid [2] = assay: Temperature (delta Tm) for DNA triplex to duplex and single stranded transitions [Poly(dT.dA.dT) to Poly(dA.dT) and Poly(dT)]; format: nucleic-acid assay
Procedure, shortened: (§2)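 Thermal melting in PIPES buffer (0.01 M PIPES, 0.001 M EDTA, 0.2 M NaCl, pH 7.0). Duplex poly(dA·dT) and triplex poly(dT·dA·dT) are formed by adding DNA stock to buffer. Compound is added at a molar ratio of 0.3 per nucleic acid base (saturating). ΔTm = Tm(complex) − Tm(free DNA), estimated error ±0.5 °C.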

Nucleic Acid [3] = assay: Temperature (delta Tm) for DNA duplex denaturation evaluated by thermal melting; format: nucleic-acid assay; procedure, shortened: as §2
[4] = PKa value of the side chain terminal amino is determined in 1-cm UV cell titreated with HCl or NaOH; format: physicochemical; settings: buffer; procedure, shortened: as §1

| SMILES | pKa [1] | ΔTm (Nucleic Acid [2]) | ΔTm (Nucleic Acid [3]) | pKa [4] |
| --- | --- | --- | --- | --- |
| CN(C)CCSc1cc(-c2ccc3ccccc3c2)nc2ccccc12 | 4.4 | 18.6 °C | 0.2 °C | > 8 |
| Cc1ccc2cc(-c3cc(N(C)CCN(C)C)c4ccccc4n3)ccc2c1 |  | 19 °C | 0.4 °C |  |
| CN1CCN(c2cc(-c3ccccc3)nc3ccccc23)CC1 |  | 3.2 °C | 0 °C |  |
| CNCCN(C)c1cc(-c2ccc3ccccc3c2)nc2ccccc12 | 6.2 | 24.1 °C | 0.2 °C | > 8 |
| CN1CCN(c2cc(-c3ccc4c(ccc5ccccc54)c3)nc3ccccc23)CC1 |  | 18.6 °C | 0.3 °C |  |
| CN(C)CCN(C)C(=O)c1cc(-c2ccc3ccccc3c2)nc2ccccc12 |  | 2.1 °C | 0 °C |  |
| CN(C)CCNc1cc(-c2ccc3c(c2)Nc2ccccc2S3)nc2ccccc12 |  | 33.1 °C | 2.4 °C |  |
| CN(C)CCNc1cc(-c2cccs2)nc2ccccc12 |  | 9.4 °C | 0.7 °C |  |
| CN1CCN(c2cc(-c3ccc4ccccc4c3)nc3ccccc23)CC1 | 5.6 | 19.1 °C | 0.4 °C | > 8 |
| CNCCN(C)c1cc(-c2ccc3c(c2)Nc2ccccc2S3)nc2ccccc12 |  | 20.8 °C | 1.5 °C |  |
| CN(C)CCNc1cc(-c2ccc3ccccc3c2)nc2ccccc12 | 7.1 | 35.6 °C | 5.5 °C | > 8 |
| Cc1ccc2cc(-c3cc(NCCN(C)C)c4ccccc4n3)ccc2c1 |  | 32.9 °C | 2.2 °C |  |
| CN(C)CCNc1cc(-c2ccc3c(ccc4ccccc43)c2)nc2ccccc12 |  | 35.3 °C | 5.2 °C |  |
| CN(C)CCNc1cc(-c2ccccc2)nc2ccccc12 |  | 11.9 °C | 0.3 °C |  |
| Cc1ccc2cc(-c3cc(N4CCN(C)CC4)c4ccccc4n3)ccc2c1 |  | 15.5 °C | 0.4 °C |  |
| CN(C)CCN(C)c1cc(-c2cccs2)nc2ccccc12 |  | 3 °C | 0 °C |  |
| CNCCN(C)c1cc(-c2ccc3cc(C)ccc3c2)nc2ccccc12 |  | 23 °C | 0.5 °C |  |
| CN(C)CCNc1cc(-c2cccc3ccccc23)nc2ccccc12 |  | 1.9 °C | 0.1 °C |  |
